In paper PMC10195017 (Journal of Immunotherapy and Precision Oncology, 2023):
“Also recorded” adds a separate entry of the source. Like-named read-outs stand apart in the source and are kept apart here.

Assays:
Tregs [1] = settings: mice; 8 mg/kg twice a day IP and 16 mg/kg every day IP; cited from earlier work
pKa = format: physicochemical
Aqueous solubility = format: physicochemical
P-gp = P-gp (Homo sapiens, UniProt P08183); test: MDCK-MDR1 permeability; format: in vitro ADME
[2] = Octanol-water partition coefficient; format: physicochemical
Caco-2 = Caco-2 permeability; format: in vitro ADME; settings: Caco-2 assay
[3] = Plasma pharmacokinetics in male C57BL/6J mice after a single dose; format: in vivo; settings: non-tumor-bearing animals
Tregs [4] = settings: dogs; efficacious treatment; cited from earlier work
Tregs [5] = settings: rats; efficacious treatment; cited from earlier work
MALT1 [6] = settings: cited from earlier work
circulating Tregs = test: Circulating Treg frequencies in non-tumor-bearing rats; format: in vivo, Harlan Sprague Dawley rats; settings: 30 mg/kg orally, daily, 15 days; female rats; vs vehicle
Outline: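 Female Harlan Sprague Dawley rats, non-tumor-bearing, received the test compound at 30 mg/kg orally once daily for 15 days, with a vehicle group (n = 5 per cohort). Blood was drawn from the same animals on days −1, 3, 5, 7, 10 and 14. After red cell lysis, samples got viability dye, CD3/CD4/CD8/CD25 surface staining, fixation and permeabilization, and FoxP3 staining. Tregs (CD3+CD4+CD8α−FoxP3+) were counted as % of CD4+ cells and normalized to day −1 (100%). Unpaired t test per time point […].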

D4M.3A = test: In vivo tumor growth, D4M.3A syngeneic tumor model; set-up: species or system C57BL/6J mice; settings: for tumor growth, comparison of both salt forms: 32 mg/kg IP, QD, D4M.3A tumor-challenged mice, with and without anti-PD-1; for tumor growth, combination effect: combination with anti-PD-1, D4M.3A model; for tumor growth response: monotherapy, poorly immunogenic D4M.3A model, high doses of MPT-0118 or MPT-0308
Outline: (§1)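 Mice were 6-week-old male C57BL/6J, n = 10 per cohort. Tumor cells were trypsinized and spun 400g for 5 min, then put into the right hind flank: MC38 1 × 10^6 in 50:50 Cultrex:PBS, D4M.3A 1 × 10^6 in PBS, B16.F10 0.5 × 10^6 in HBSS. Test compound given once daily IP or by oral gavage from day 7 (B16.F10), 8 (MC38) or 9 (D4M.3A). Anti-PD-1, 200 μg IP ×3, every other day, 6 h after compound. Caliper volume = w² × l/2. Two-way ANOVA/Bonferroni on last treatment day.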

PDOTS = test: Viability of patient-derived organotypic tumor spheroids; format: cell-based, human; settings: 5 μM in combination with anti-PD-1, + αIFNγ 10 μg/mL
Outline: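 Colorectal cancer and melanoma resection samples were made into organotypic spheroids that kept their native immune cells. These were embedded in collagen in a 3D microfluidic device and cultured 5–7 days in DMEM with the test compound (3–5 μM). Arms were ± pembrolizumab 250 μg/mL, each ± anti-human IFNγ 10 μg/mL. Viability was measured by Hoechst 33342/propidium iodide imaging (45 min, 37 °C, 5% CO2) as live cell area. Results were given as percent change versus untreated control.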

tumor-infiltrating Tregs = test: Flow cytometry of tumor-infiltrating Tregs in D4M.3A-injected mice; format: in vivo, C57BL/6J mice; settings: combination therapy with anti-PD-1; D4M.3A tumors; mean ± SEM; pooled MPT-0118 and MPT-0308 (n = 16)
[7] = Plasma and tumor pharmacokinetics at steady-state in D4M.3A tumor-bearing mice; format: in vivo, C57BL/6J mice; settings: 64 mg/kg/day oral, steady-state after 21 days
Outline: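 Male C57BL/6J mice bearing D4M.3A tumors were pretreated for 21 days with the test compound (succinate salt) at 64 mg/kg orally. Plasma and tumor drug concentrations were then measured at steady state.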

B16.F10 = test: In vivo tumor growth, B16.F10 syngeneic tumor model; set-up: species or system C57BL/6J mice; settings: combination with anti-PD-1
Outline: as §1

MC38 MDOTS = test: Viability of MC38 MDOTS; format: cell-based, mouse; settings: day 6
Outline: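 MC38-derived spheroids kept their resident immune cells. They were mixed with collagen, loaded into the central gel region of a 3D microfluidic device, and set for 30 min at 37 °C. They were then hydrated with DMEM containing test compound 3 μM ± anti-mouse IFNγ 10 μg/mL, or anti-IFNγ alone, for 6 days. Viability was read by Hoechst 33342/propidium iodide staining (45 min, 37 °C, 5% CO2) and fluorescence imaging of total cell area per dye. Live signal was expressed as percent or log2 fold change versus control.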

MC38 = test: In vivo tumor growth, MC38 syngeneic tumor model; set-up: species or system C57BL/6J mice
Outline: as §1

MALT1 [8] = biological target: T1, MALT1 (Mus musculus, UniProt Q2TBA3); test: MALT1-cleaved CYLD-ct flow cytometry assay in murine CD4+ T cells; format: cell-based; settings: for MALT1 inhibition: murine CD4+ T cells
T1 sequence (Q2TBA3 1-832): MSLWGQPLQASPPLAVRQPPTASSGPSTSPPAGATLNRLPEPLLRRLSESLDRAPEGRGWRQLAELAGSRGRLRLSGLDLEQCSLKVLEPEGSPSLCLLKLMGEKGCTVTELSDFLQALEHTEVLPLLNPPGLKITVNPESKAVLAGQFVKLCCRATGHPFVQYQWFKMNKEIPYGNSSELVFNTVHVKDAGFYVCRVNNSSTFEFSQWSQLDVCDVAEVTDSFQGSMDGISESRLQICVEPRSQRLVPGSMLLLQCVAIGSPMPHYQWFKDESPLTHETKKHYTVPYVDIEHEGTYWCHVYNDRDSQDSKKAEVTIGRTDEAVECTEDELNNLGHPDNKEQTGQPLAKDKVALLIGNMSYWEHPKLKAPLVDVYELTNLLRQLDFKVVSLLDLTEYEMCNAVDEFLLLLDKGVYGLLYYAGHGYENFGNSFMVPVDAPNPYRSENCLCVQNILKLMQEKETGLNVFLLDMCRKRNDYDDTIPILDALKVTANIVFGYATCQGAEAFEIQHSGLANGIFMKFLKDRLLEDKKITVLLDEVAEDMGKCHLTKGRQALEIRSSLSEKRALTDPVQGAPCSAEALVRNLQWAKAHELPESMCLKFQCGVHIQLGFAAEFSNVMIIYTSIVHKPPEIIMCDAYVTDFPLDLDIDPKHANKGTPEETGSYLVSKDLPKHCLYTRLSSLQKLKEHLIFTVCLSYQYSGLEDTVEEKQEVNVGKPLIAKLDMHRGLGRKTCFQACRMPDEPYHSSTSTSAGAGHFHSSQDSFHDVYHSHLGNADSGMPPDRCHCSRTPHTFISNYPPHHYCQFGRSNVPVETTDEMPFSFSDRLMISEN
Outline: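 Murine CD4+ T cells were treated with a dose titration of the test compound or DMSO, then stimulated with PMA plus ionomycin. MALT1 activity was read by flow cytometry as the CYLD C-terminal cleavage product. Detection used the in-house neoepitope monoclonal 25F10, which recognizes both human and mouse cleaved CYLD. Median fluorescence intensity was compared with DMSO-treated cells. n = 3, mean ± SEM.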

[9] = system: D4M.3A murine melanoma tumor spheroids; test: Viability of cell-line-derived D4M.3A tumor spheroids; format: cell-based, mouse; settings: doses up to 10 μM; day 4
Outline: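 D4M.3A cell-line-derived tumor spheroids were embedded in collagen in a 3D microfluidic device (gel set 30 min, 37 °C). They were cultured in DMEM with the test compound at 0.3–10 μM for 4 days. Live/dead staining used Hoechst 33342/propidium iodide (45 min, 37 °C, 5% CO2), followed by fluorescence imaging and total raw cell area per dye. Live signal was expressed as percent change or log2 fold change relative to untreated control.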

Sequence of P-gp (P08183 whole entry): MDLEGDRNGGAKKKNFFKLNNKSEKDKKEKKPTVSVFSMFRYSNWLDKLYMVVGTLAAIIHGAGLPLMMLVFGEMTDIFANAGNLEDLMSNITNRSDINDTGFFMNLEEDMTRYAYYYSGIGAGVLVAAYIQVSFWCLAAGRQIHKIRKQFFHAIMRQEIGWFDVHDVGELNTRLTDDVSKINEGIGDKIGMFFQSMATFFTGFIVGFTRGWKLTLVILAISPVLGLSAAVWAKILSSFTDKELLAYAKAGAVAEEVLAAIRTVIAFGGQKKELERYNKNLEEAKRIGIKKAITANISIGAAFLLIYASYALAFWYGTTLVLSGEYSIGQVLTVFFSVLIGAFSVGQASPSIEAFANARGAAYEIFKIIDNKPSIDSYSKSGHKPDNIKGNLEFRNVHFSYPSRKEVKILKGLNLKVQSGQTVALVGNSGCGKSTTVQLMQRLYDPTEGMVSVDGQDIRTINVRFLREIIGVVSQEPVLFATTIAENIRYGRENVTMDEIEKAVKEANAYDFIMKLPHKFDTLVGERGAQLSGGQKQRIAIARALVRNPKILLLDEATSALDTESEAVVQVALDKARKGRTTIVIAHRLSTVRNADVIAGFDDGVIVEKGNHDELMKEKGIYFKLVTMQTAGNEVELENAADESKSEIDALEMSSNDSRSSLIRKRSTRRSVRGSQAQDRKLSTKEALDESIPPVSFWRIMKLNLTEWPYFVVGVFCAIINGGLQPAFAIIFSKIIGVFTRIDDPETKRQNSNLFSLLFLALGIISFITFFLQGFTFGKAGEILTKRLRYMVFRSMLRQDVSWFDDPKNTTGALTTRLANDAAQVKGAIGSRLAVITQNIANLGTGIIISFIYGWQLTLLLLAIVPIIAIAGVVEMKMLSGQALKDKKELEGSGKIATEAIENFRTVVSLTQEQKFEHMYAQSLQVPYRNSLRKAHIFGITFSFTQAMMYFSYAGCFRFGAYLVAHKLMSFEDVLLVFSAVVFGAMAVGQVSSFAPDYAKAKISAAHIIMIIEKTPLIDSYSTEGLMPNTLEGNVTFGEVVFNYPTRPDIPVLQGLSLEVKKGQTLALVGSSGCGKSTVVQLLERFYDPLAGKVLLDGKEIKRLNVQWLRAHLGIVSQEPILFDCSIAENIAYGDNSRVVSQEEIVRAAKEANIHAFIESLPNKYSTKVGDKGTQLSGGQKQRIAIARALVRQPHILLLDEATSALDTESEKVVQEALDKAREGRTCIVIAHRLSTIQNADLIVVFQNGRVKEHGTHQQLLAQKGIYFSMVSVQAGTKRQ

## CN1CCCC(CN2c3ccccc3Sc3ccccc32)C1 (racemic) [mepazine racemate, mepazine]
Tregs [1]
  Treg frequencies in peripheral blood: no effect

## CN1CCC[C@H](CN2c3ccccc3Sc3ccccc32)C1 [(S)-mepazine]
pKa
  pKa: 9.2
Aqueous solubility
  solubility (in words): apparent pH-dependent solubility
P-gp
  P-gp substrate: not a P-gp substrate
[2]
  logP: 5.29
Caco-2
  mean apparent AB permeability coefficient: 13.73 ± 0.15 × 10^−6 cm/s
[3]
  Tmax: ≤ 2 h

## CO[C@@H](C)c1c(NC(=O)Nc2ccnc(C(F)(F)F)c2)cnc2cc(Cl)nn12 [MLT-943]
Tregs [4]
  Treg numbers: rapid reduction of Tregs
Tregs [5]
  Treg numbers: rapid reduction of Tregs
  pathology developing after Treg reduction: reversible immune dysregulation, polyendocrinopathy, enteropathy, X-linked (IPEX)-like pathology
MALT1 [6]
  IC50: < 0.01 µM

## CN1CCC[C@H](CN2c3ccccc3Sc3ccccc32)C1.O=C(O)CCC(=O)O [MPT-0118, (S)-mepazine succinate]
Circulating Tregs
  circulating Treg frequencies: No change; also recorded: no effect
D4M.3A
  tumor growth, comparison of both salt forms: comparable effects on tumor growth
  tumor growth, combination effect: clear synergy
  tumor growth response: consistently responded
PDOTS
  effects on PDOTS with anti-IFNγ neutralizing antibody: reversed
tumor-infiltrating Tregs
  frequency of IFNγ+ Tregs (percentage of total tumor-infiltrating Tregs): 8.9 ± 1.01%
[7]
  peak concentrations in mouse plasma: ≤ 1.3 µM
[7]; over the following 24 hours
  drug concentrations in tumor tissue: 3000 to 10000 nM
B16.F10
  tumor growth, combination effect: clear synergy

## CN1CCC[C@H](CN2c3ccccc3Sc3ccccc32)C1.Cl [MPT-0308, (S)-mepazine hydrochloride]
MC38 MDOTS; 3 μM + anti-mouse IFNγ 10 μg/mL
  antitumor activity in MDOTS with anti-IFNγ neutralizing antibody: reversed
MC38 MDOTS; 3 μM
  antitumor activity in MDOTS: active
D4M.3A
  tumor growth, comparison of both salt forms: comparable effects on tumor growth
  tumor growth, combination effect: clear synergy
  tumor growth response: consistently responded
MC38; high dose in combination with anti-PD-1, MC38 model
  tumor growth, combination effect: additive effect
MC38; monotherapy, immunogenic MC38 model
  tumor growth: significant inhibition of tumor growth
MALT1 [8]; 3 μM
  MALT1 inhibition: roughly 75%
MALT1 [8]; 10 μM
  MALT1 inhibition: ~95%
MALT1 [8]; read-out: IC50 (MALT1-cleaved CYLD-ct), murine splenic CD4+ T cells stimulated with PMA/ionomycin
  IC50: 1.13 µM
[9]
  viability of tumor spheroids lacking immune cells and tumor stroma: not affected
tumor-infiltrating Tregs
  frequency of IFNγ+ Tregs (percentage of total tumor-infiltrating Tregs): 8.9 ± 1.01%
B16.F10
  tumor growth, combination effect: clear synergy
